Source: paper PMC10798254 (Indian Journal of Nuclear Medicine : IJNM : The Official …, 2023)

What was measured:
[1] = system: estrogen receptor-positive (ER+) tumors; experiment: Tumor localization of 99mTc-; assay type: in vivo
[2] = system: mCRPC with liver metastases; experiment: [177Lu]Lu-PSMA-617 in mCRPC with liver metastases; assay type: in vivo, patients
BIRADS-V breast lesions = experiment: 99mTc-MDM scintimammography; assay type: in vivo, patients
In short: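 For labelling, 15–20 mCi sodium pertechnetate was added to the kit vial and made up to 1.5 ml with 0.9% NaCl. It was incubated 15–20 min, then 0.22 µm filtered. 15–20 mCi was injected i.v. under the gamma camera. Spot views (anterior/posterior and lateral prone) were taken at 10, 60 and 180 min, and uptake mean and SD calculated at each time.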

B16F10 cells = experiment: Cell binding; assay type: cell-based; details: plateau after 30 minutes
melanoma tumor (B16F10) = experiment: In-vivo biodistribution; parameters: species or system C57BL6 mice; details: mouse
[3] = RCP of 68Ga-FAPI over time by TLC and HPLC; assay type: physicochemical
In short: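 Radiolabelled yield and RCP of the product were assessed by gradient HPLC and by TLC, using 0.1M sodium citrate and 50% acetonitrile as solvents. Physical appearance, pH and colour were also checked.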

[4] = Stability of 68Ga-FAPI till 4 hrs by ITLC; assay type: physicochemical
kidney = experiment: Effect of probenecid on renal uptake of 68Ga-DOTATATE and 68Ga-PSMA11; assay type: in vivo, Wistar rats; details: control versus experimental groups
amyloid-beta (Aβ42) = amyloid-beta (Aβ42) (Homo sapiens, UniProt P05067); experiment: Binding to synthetic Aβ42 peptide and molecular modeling; details: compared to monomeric counterparts
[5] = Biodistribution and dosimetry of 177Lu-DOTA-rituximab; assay type: in vivo, patients
In short: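 22 patients received a diagnostic administration, mean 288.6 MBq. Blood clearance, organ residence times and effective half-life were derived. Whole-body and organ (liver, spleen, kidneys, bone marrow) absorbed doses were expressed per MBq using OLINDA/EXM v2.1.1.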

NCI-H3255 = experiment: Methylene blue IC50 assay; assay type: cell-based; details: Homo sapiens
QG56 (wild-type EGFR) = experiment: Methylene blue IC50 assay; assay type: cell-based; details: Homo sapiens, QG-56
HCC827 = experiment: Methylene blue IC50 assay; assay type: cell-based; details: Homo sapiens
NCI-H1975 = experiment: Methylene blue IC50 assay; assay type: cell-based; details: Homo sapiens
Glioblastoma multiforme = experiment: [64Cu]CuCl2 PET in glioblastoma multiforme; assay type: in vivo, patients
carcinoma prostate = experiment: Detection of metastatic disease in carcinoma prostate, PET-CT; assay type: in vivo, patients; details: for detection rate, lymph nodes: 50 patients, head-to-head; for detection rate, skeletal metastases / detection rate, soft tissue metastases: in vivo
[6] = In-vitro stability of 99mTc-glibenclamide; assay type: physicochemical; details: solution in PEG 400, ethanol, DMSO stored at 2-8 C, without lyophilization
HeLa xenograft = experiment: In-vivo biodistribution; parameters: species or system SCID mice; details: mouse
HeLa cells (PDL-1) = experiment: Cell binding; assay type: cell-based, human; details: plateau after 30 minutes
medullary thyroid cancer = experiment: 131I-mIBG therapy of medullary thyroid cancer; assay type: in vivo, patients
In short: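 131I-mIBG given as dose-adjusted intravenous infusions in 100 ml 0.9% sodium chloride by syringe pump over 3 hours, at 30.5 to 120 mCi per dose. Twenty-three therapy doses in total, 1–4 per patient.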

[7] = system: metastatic pheochromocytoma and paraganglioma; experiment: I-131 MIBG therapy of metastatic pheochromocytoma and paraganglioma; assay type: in vivo, patients
thyroid remnant = experiment: 131I remnant ablation in differentiated thyroid cancer; assay type: in vivo, patients
[8] = system: papillary thyroid carcinoma; experiment: Empirical radioiodine therapy in papillary thyroid carcinoma; assay type: in vivo, patients; details: of 100
In short: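 100 papillary thyroid carcinoma patients received 1–3 empirical radioiodine ablations and were followed from 6 months to 12 years. Histologies were classical, follicular, oncocytic, tall cell and microcarcinoma. Disease status was judged from serum thyroglobulin trend during follow-up.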

[9] = system: peripheral blood lymphocytes; experiment: Cytokinesis block micronuclei assay after therapeutic 131I; assay type: in vivo, patients
In short: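 Blood was drawn from 18 thyroid cancer patients before and 72 hrs after a single oral therapeutic 131I dose (5.7 ± 2.1 GBq). Nine healthy volunteers served as controls. Samples were run by standard cytokinesis-block micronucleus protocol, scoring MN, NBUDs and NBR per 1000 binucleate PBLs.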

[10] = system: metastatic prostate cancer; experiment: 99mTc-PSMA SPECT/CT vs 68Ga-PSMA PET/CT lesion detection; assay type: in vivo, patients
In short: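 61 male patients with metastatic prostate cancer (mean age 67 ± 7.82 years) received i.v. 99mTc-PSMA, mean 12.82 ± 1.15 mCi. Anterior and posterior whole-body images were taken at 2.0 and 4.0 h on a dual-head gamma camera (matrix 256×1024, 12 cm/min). Lesion counts were compared against 68Ga-PSMA.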

LN18 = details: temozolomide resistant line; stated in methods, ref not given; cited from earlier work
U87 = details: temozolomide sensitive line; stated in methods, ref not given; cited from earlier work

Sequence of amyloid-beta (Aβ42) (P05067 672-713): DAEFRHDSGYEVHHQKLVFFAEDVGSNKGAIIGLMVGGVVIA

In the case of CC12CCC3c4ccc(O)cc4CCC3C1CCC2(O)c1cn(CCNC(=O)CN(CCN(CCN(CC(=O)O)CC(=O)NCCn2cc(C3(O)CCC4C5CCc6cc(O)ccc6C5CCC43C)nn2)CC(=O)O)CC(=O)O)nn1 (stereo not drawn) [^99mTc[(EST)2DT], 5,8-bis(carboxymethyl)-13-(4-(3,17-dihydroxy-13-methyl-7,8,9,11,12,13,14,15,16,17-decahydro-6H-cyclopenta[α]phenanthren-17-yl)-1H-1,2,3-triazol-1-yl)-2-(2-(2-(4-(3,17-dihydroxy-13-methyl-7,8,9,11,12,13,14,15,16,17-decahydro-6H-cyclopenta[α]phenanthren-17-yl)-1H-1,2,3-triazol-1-yl)ethylamino)-2-oxoethyl)-10-oxo-2,5,8,11-tetraazatridecane-1-carboxylic acid, metal not drawn], the T/M ratio ([1]; at 2.0 hours) is reported as 1.11 ± 0.34 and the “increase in tumor localization” value ([1]; in vivo) is reported as “fivefold”.
For [^177Lu]Lu-PSMA-617, the “Grade 3 anemia” value ([2]; 2/18 patients) was 11.1%, the ORR ([2]; 4/14 patients) was 28.6% and the “best PSA-RR (PSA decline of ≥50%)” value ([2]; 4/16 patients, median cumulative 11.1 GBq over 1-7 cycles) was 25%. For the same molecule, the “median OS” value ([2]; 95% CI: 11.5-14.5) was 13.0 months.
For DTPA-bis-methionine [^99mTc-MDM], the “mean Tu:Bkg ratio” value (BIRADS-V breast lesions; Prone Lateral, 10min) was 1.89 ± 0.578, the “mean Tu:Bkg ratio” value (BIRADS-V breast lesions; Prone Lateral, 1hr) was 1.95 ± 0.717 and the “mean Tu:Bkg ratio” value (BIRADS-V breast lesions; Prone Lateral, 3hrs) was 2.059 ± 0.728. The “mean Tu:Bkg ratio” value (BIRADS-V breast lesions; anterior view, 10min) was 2.606 ± 0.601 and the “mean Tu:Bkg ratio” value (BIRADS-V breast lesions; anterior view, 3hrs) was 3.04 ± 1.114.
With [^177Lu]Lu-DOTA-Bevacizumab the binding in cells (B16F10 cells) was “Approximately 32 ± 3%” and the accumulation in tumor (melanoma tumor (B16F10)) was 8.2 ± 2.7 % ID/g.
With N#C[C@@H]1CC(F)(F)CN1C(=O)CNC(=O)c1ccnc2ccc(OCCCN3CCN(C(=O)CN4CCN(CC(=O)[O-])CCN(CC(=O)[O-])CCN(CC(=O)[O-])CC4)CC3)cc12.[68Ga+3] [68Ga-DOTA-FAPI04] the “RCP by TLC” value ([3]; 0.1M Na citrate, 30 min) was 98.84±0.7%, the “RCP by TLC” value ([3]; 0.1M Na citrate, 1 h) was 98.27±0.81% and the “RCP by TLC” value ([3]; 0.1M Na citrate, 2 h) was 97.18±1.5%. For the same molecule, the “RCP by TLC” value ([3]; 50% acetonitrile, 30 min) was 98.24±0.86%, the “RCP by TLC” value ([3]; 50% acetonitrile, 1 h) was 97.84±0.98% and the “RCP by TLC” value ([3]; 50% acetonitrile, 2 h) was 96.89±1.1%. For the same molecule, the “RCP by HPLC” value ([3]; 30 min) was 100%, the “RCP by HPLC” value ([3]; 1 h) was 100% and the “RCP by HPLC” value ([3]; 2 h) was 100%. For the same molecule, the “stability (RCP) at 4 hrs” value [4] was 96.31%.
With CCCN(CCC)S(=O)(=O)c1ccc(C(=O)O)cc1 [probenecid, Probenecid] the “change in kidney excretion pattern” value (kidney) was “no significant change”.
For CN(CCOc1ccc(C(=O)/C=C/c2ccc(N(C)C)cc2)cc1)CCOc1ccc(C(=O)/C=C/c2ccc(N(C)C)cc2)cc1 [¹¹C-(Chal)2DEA-Me, (2E,2′E)-1,1′-((((methylazanediyl)bis(ethane-2,1-diyl))bis(oxy))bis(4,1-phenylene))bis(3-(4-(dimethylamino)phenyl)prop-2-en-1-one)], the binding affinity (amyloid-beta (Aβ42)) was “superior binding affinity compared to monomeric counterparts”.
With ^177Lu-DOTA-rituximab the effective half-life ([5]; 22 patients) was 104.5 ± 22 h, the “mean WB radiation absorbed dose” value ([5]; OLINDA/EXM) was 0.208 ± 0.03 mGy/MBq and the “mean WB effective dose” value ([5]; in vivo) was 0.196 ± 0.05 mGy/MBq. The “mean radiation absorbed dose, bone marrow” value ([5]; in vivo) was 0.136 ± 0.02, the “mean radiation absorbed dose, kidneys” value ([5]; in vivo) was 1.01 ± 0.42 mGy/MBq and the “mean radiation absorbed dose, liver” value ([5]; in vivo) was 0.613 ± 0.21 mGy/MBq. The “mean radiation absorbed dose, spleen” value ([5]; in vivo) was 1.68 ± 2 mGy/MBq.
Work on C=CC(=O)Nc1cc(Nc2nccc(-c3cn(C)c4ccccc34)n2)c(OC)cc1N(C)CCN(C)C [Osimietinib, Osimertinib] yielded an IC50 (NCI-H3255) of 4 nM, an IC50 (QG56 (wild-type EGFR)) of 1800 nM and an IC50 (HCC827) of 2 nM. For the same molecule, the IC50 (NCI-H1975) was […].
In the case of [^90Y]Y-CHX-A”-DTPA-Bevacizumab, the binding in cells (B16F10 cells) is reported as “Approximately 32 ± 3%” and the accumulation in tumor (melanoma tumor (B16F10)) is reported as 8.2 ± 2.7 % ID/g.
For [64Cu+2].[Cl-].[Cl-] [^64CuCl2, 64-copper chloride], the SUVmax (Glioblastoma multiforme; first imaging, 2 patients) was 1.12, the tolerability (Glioblastoma multiforme; in vivo) was “well-tolerated” and the “detection rate, lymph nodes” value (carcinoma prostate) was 79%. The “detection rate, skeletal metastases” value (carcinoma prostate) was 77.3% and the “detection rate, soft tissue metastases” value (carcinoma prostate) was 80.6%.
In the case of COc1ccc(Cl)cc1C(=O)NCCc1ccc(S(=O)(=O)NC(=O)NC2CCCCC2)cc1 [GBD, Glibenclamide], the “period for which solubilized drug solution was labeled efficiently” value [6] is reported as 2 months.
In the case of [^90Y]Y-CHX-A”-DTPA-Atezolizumab, the “retention in the tumor” value (HeLa xenograft) is reported as 5.2 ± 2.5 % ID/gm and the binding with cells (HeLa cells (PDL-1)) is reported as ~ 18 ± 3.5%.
In the case of N=C(N)NCc1cccc([131I])c1 [I-131 MIBG, Metaiodobenzylguanidine], the “calcitonin levels remained stable” value (medullary thyroid cancer; 30.5 to 120 mCi per dose, 1-4 doses) is reported as 8/13, the calcitonin levels progressed (medullary thyroid cancer; in vivo) is reported as 5/13 and the “regression on repeat mIBG scans” value (medullary thyroid cancer; in vivo) is reported as 3/12. The side effects (medullary thyroid cancer; in vivo) was “no reported side effects”, the “immediate side effect post therapy” value ([7]; 20 patients) was “only one patient experienced severe vomiting” and the “patients with symptomatic relief” value ([7]; in vivo) was 70%. For the same molecule, the progressive disease ([7]; in vivo) was 9/20 and the partial response ([7]; ~100mCi i.v. per therapy) was 11/20.
With O=C([O-])CN(CCN(CC(=O)[O-])Cc1cc(CCC(=O)NCCCCCC(=O)NCCCC[C@H](NC(=O)N[C@@H](CCC(=O)O)C(=O)O)C(=O)O)ccc1[O-])Cc1cc(CCC(=O)O)ccc1[O-].[68Ga+3].[OH3+] [^68Ga-PSMA-11] the “detection rate, lymph nodes” value (carcinoma prostate) was 99%, the “detection rate, skeletal metastases” value (carcinoma prostate) was 99% and the “detection rate, soft tissue metastases” value (carcinoma prostate) was 85.4%.
In the case of [131IH] [radioiodine], the successful remnant ablation (thyroid remnant; baseline S Tg <12.3) is reported as 84.1%, the successful remnant ablation (thyroid remnant; baseline S Tg more than 12.3) is reported as 21.2% and the “patients with successful ablation in a single dose” value (thyroid remnant; of 383, 70.3 ± 33.6 mCi) is reported as 251 patients. For the same molecule, the “progression post empirical therapy” value [8] was “Fifty-two”, the “regression of disease (decreasing serum thyroglobulin)” value [8] was 38 patients and the “NBUDS /1000 BN PBLs post exposure” value ([9]; 72 hrs after 5.7 ± 2.1 GBq, Pre 7.4 ± 5.3, n = 18) was 11.9 ± 7.2. For the same molecule, the “NBR /1000 BN PBLs post exposure” value ([9]; 72 hrs after exposure, Pre 5.7 ± 4.4) was 14.4 ± 8.1.
With O=C([O-])CN(CCN(CC(=O)[O-])Cc1cc(CCC(=O)NCCCCCC(=O)NCCCC[C@H](NC(=O)N[C@@H](CCC(=O)O)C(=O)O)C(=O)O)ccc1[O-])Cc1cc(CCC(=O)O)ccc1[O-].[68Ga+3].[OH3+] [^68Ga-PSMA] the pelvic lesions detected ([10]; 61 patients) was 341 lesions, the “extra pelvic distant metastatic lesions detected” value ([10]; in vivo) was 237 lesions and the total lesions detected ([10]; in vivo) was 578 lesions.
For Cn1nnc2c(C(N)=O)ncn2c1=O [temozolomide], the IC50 (LN18) is listed as 400000 to 500000 nM and the IC50 (U87) is listed as 10000 to 100000 nM.
